OX1R antag-1: OX1R (human) antagonism; OX1R-expressing cells, FRET antagonist read-out; 330,000 compounds, 1.8% hits; O43613; inhibition, % at 6.6 µM; in the data active = inhibition mostly above about 38%, no sharp cut-off; inactive = mostly below about 40%
Target sequence (O43613 whole entry, looked up): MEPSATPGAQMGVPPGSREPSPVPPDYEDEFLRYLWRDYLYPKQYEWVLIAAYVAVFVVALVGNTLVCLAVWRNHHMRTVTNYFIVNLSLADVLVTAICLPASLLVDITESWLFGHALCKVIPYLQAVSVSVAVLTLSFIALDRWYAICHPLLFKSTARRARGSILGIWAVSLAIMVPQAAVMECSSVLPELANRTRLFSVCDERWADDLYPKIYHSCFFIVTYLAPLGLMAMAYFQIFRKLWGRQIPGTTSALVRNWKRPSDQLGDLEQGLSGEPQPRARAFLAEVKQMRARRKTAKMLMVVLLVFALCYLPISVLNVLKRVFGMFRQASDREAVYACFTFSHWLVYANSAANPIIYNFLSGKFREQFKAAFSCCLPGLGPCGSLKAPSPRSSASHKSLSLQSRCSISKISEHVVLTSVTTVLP
CHO parental Ca: counter-screen for OX1R antagonists: effect in parental CHO cells | parental CHO-K1, ATP-induced calcium, Fluo-8 fluorescence | AID 463079 | 330,000 compounds, 0.63% hits | inhibition, % at 5.6 µM;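 active = inhibition above that plate's mean sample inhibition plus 3 SD, cut at about 26% in these data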
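Material: parental CHO cells / Compound: single nominal dose of 5.6 µM per compound / Signal: Fluo-8 fluorescence / Replicates: singlicate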
OX1R antag-2: human HCRTR1 antagonism; inhibition, % at 5 µM; 330,000 compounds, 0.43% hits; AID 434989; O43613; CHO/OX1R cells, Fluo-8 calcium fluorescence, orexin A;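 active = inhibition above its plate's threshold, mean inhibition of all tested compounds on the plate plus 3 SD, cut at about 37% in these data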
TRPML3 ag: human mucolipin-3 channel agonism; 220,000 compounds, 0.29% hits; AID 1448; HEK293 TRPML3-YFP, Fluo-8 calcium fluorescence; 100% = the carbachol control signal; Q8TDD5; activation, % at 3 µM;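 active = activation above its plate's cutoff, the mean activation of the plate's test wells plus 3 SD, cut at about 12% in these data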
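Material: TRPML3-YFP stable HEK293 cells | Dosing: One concentration, 3 µM nominal, 0.3% DMSO | Timing: 125 s total fluorescence read per well | Technique: Fluo-8 calcium dye fluorescence, ex 470-495, em 515-575 nm | Measure: Percent activation from peak-to-basal fluorescence ratio, scaled between DMSO and carbachol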
zfTRPN1 agonist: activates the zebrafish TRPN1 channel; HEK293 zebrafish TRPN1-YFP, Fluo-8 calcium fluorescence; 100% = response to 87 µM carbachol; activation, % at 3 µM; 220,000 compounds, 0.18% hits; AID 1424;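 active = activation above its plate's cutoff, the mean activation of test wells on that plate plus 3 SD, cut at about 19% in these data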
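Material – zebrafish TRPN1-YFP in HEK293 cells · Doses – 3 µM single point · Schedule – dye 1 h 37 °C plus 30 min RT · Signal – Fluo-8 calcium fluorescence, excitation 470-495 nm, emission 515-575 nm · Read-out – % activation versus carbachol response · Control set – carbachol high, DMSO low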
OX1R HTRF confirm: OX1R (human) antagonism, HTRF confirmed | shares compounds with OX1R antag-1 | OX1R-expressing cells, HTRF antagonist assay | inhibition, % at 6.6 µM | 1,800 compounds, 49% hits | AID 492964; in the data active = inhibition above about 55%;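 note: CHO cells expressing OX1R stimulated with orexin A at about EC80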
CHO-K1 HTRF: counter-screen for OX1R antagonists: effect in parental CHO-K1 cells. inhibition, % at 6.6 µM. AID 493232. shares compounds with OX1R antag-1. 1,800 compounds, 48% hits. HTRF counterscreen; in the data active = inhibition above about 17%
A number is an active result; . = inactive; / = no result given. Rows were chosen to be rich in hits. Some 2.5% of all compounds tested hit in one or more screens of this group.

SMILES	OX1R antag-1	CHO parental Ca	OX1R antag-2	TRPML3 ag	zfTRPN1 agonist	OX1R HTRF confirm	CHO-K1 HTRF
COc1ccc(-c2csc(NC(=S)NC(=O)c3ccco3)n2)cc1	.	.	.	.	.	/	/
COc1cc2nc(C)sc2cc1SC	.	.	.	.	.	/	/
Cc1cc(C)n(CCNC(=O)c2cc(COc3ccc4ncccc4c3)on2)n1	.	.	.	.	.	/	/
O=C(N/N=C/c1cccnc1)c1ccc([N+](=O)[O-])cc1	107	.	.	.	.	.	82
CSc1nnc2c(n1)OC(C)=Nc1ccccc1-2	79	.	.	.	.	60	101
CC(=O)N(C(C)=O)N1C(=O)c2cccc3c(N4CCOCC4)ccc(c23)C1=O	119	.	.	.	.	.	40
Cc1ccc2nc3c(cc(C(=O)NCCCn4ccnc4)n3C)c(=O)n2c1	80	.	.	.	.	.	30
COc1ccc(OC)c(NC(=O)C2CCN(C(=O)C3CC(=O)N(c4ccc(C)cc4)C3)CC2)c1 (stereo not given)	.	.	.	/	/	/	/
COc1ccc(-c2oc3c(OC)c(OC)c(OC)c(O)c3c(=O)c2OC)cc1OC	.	.	.	.	.	/	/
CCOC(=O)c1cn(-c2c(Cl)cccc2Cl)c2cc(Cl)c([N+](=O)[O-])cc2c1=O	.	.	.	.	.	/	/
Cc1ccc(/C=C2\SC(=O)N(CCC(=O)N3CCN(C)CC3)C2=O)cc1	126	.	.	/	/	.	27
CCC(=O)Nc1ccc(C(=O)N/N=C/c2ccc([N+](=O)[O-])cc2)cc1	.	.	.	.	.	/	/
COc1ccc([C@@H]2CC=C(C(=O)O)[C@H](c3ccccc3)N2S(=O)(=O)c2ccccc2C)cc1	78	.	.	/	/	55	.
CCC(=O)Nc1ccc(C(=O)NNC(=O)c2ccc([N+](=O)[O-])cc2)cc1	158	.	.	.	.	.	34
O=C(NCCN1C(=O)S/C(=C\c2ccc(Cl)c(Cl)c2)C1=O)c1cnccn1	.	.	.	.	.	/	/
O=C(NCCN1C(=O)S/C(=C\c2ccc(Cl)c([N+](=O)[O-])c2)C1=O)C1=COCCO1	83	.	.	/	/	.	57
Cc1nonc1C(=O)N/N=C/c1ccc([N+](=O)[O-])o1	144	.	.	.	.	.	81
CCC(=O)Nc1ccc(C(=O)NNC(=O)c2cc([N+](=O)[O-])cc([N+](=O)[O-])c2)cc1	181	.	.	.	.	.	.
C=CCNc1nnc(Sc2ncccc2[N+](=O)[O-])s1	91	.	.	.	.	.	33
COc1ccc(NC(=O)C2CCCN(CCCc3ccccc3)C2)cc1OCC(C)C (stereo not given)	.	.	.	/	/	/	/
COc1ccc([C@@H]2CC=C(C(=O)O)[C@H](c3cccc(Cl)c3)N2S(=O)(=O)c2ccc(C)cc2)cc1OC	77	.	.	/	/	84	.
COc1ccc(CCNC(=O)C2CCCN(S(=O)(=O)c3ccc(F)cc3)C2)cc1OC (stereo not given)	.	.	.	/	/	/	/
c1ccc2nc3c(nc2c1)[nH]c1ccccc13	82	.	.	.	.	72	.
O=C(N/N=C/C(Cl)=C\c1ccccc1)c1cccs1	87	.	.	.	.	62	.
COc1ccc(-c2ncn(CCC#N)c2[N+](=O)[O-])cc1	85	.	.	.	.	.	42
SMILES	OX1R antag-1	CHO parental Ca	OX1R antag-2	TRPML3 ag	zfTRPN1 agonist	OX1R HTRF confirm	CHO-K1 HTRF
CC1CC(=O)NN=C1c1ccc(N)c([N+](=O)[O-])c1 (stereo not given)	83	.	.	.	.	.	29
CC[C@H](CO)Nc1nc(Nc2cccc(Cl)c2)c2ncn(C(C)C)c2n1	.	.	.	/	/	/	/
COc1ccc(C(=O)NCC(=O)OCC(=O)c2c(C)[nH]c3ccccc23)cc1OC	.	.	.	/	/	/	/
CCn1c(C)[n+](CCOC(C)=O)c2cc(Cl)c(Cl)cc21	88	.	.	.	.	.	.
O=C(CN1CSCC1=O)N1CCN(S(=O)(=O)c2cccc(F)c2)CC1	.	.	.	/	/	/	/
O=C(CSc1nc2ccccc2c2nc3ccccc3n12)NCc1ccco1	81	.	.	.	.	62	.
O=C(NCCN1CCOCC1)c1cc(Sc2ccccc2Cl)nc2ccccc12	91	.	.	.	.	90	.
O=c1[nH]c(Sc2ccc([N+](=O)[O-])cc2[N+](=O)[O-])nc2ccccc12	.	.	.	/	/	/	/
Cc1cccc(N2C(=NC(=O)c3ccccc3)SC3CS(=O)(=O)CC32)c1 (stereo not given)	.	.	.	/	/	/	/
COc1ccc(CCN(C)C(=O)c2cc(S(=O)(=O)NCc3ccccc3)ccc2C)cc1OC	.	.	.	/	/	/	/
CC(C)=CCOc1ccc([C@@H]2COc3c(ccc4c3C=CC(C)(C)O4)C2)c(O)c1	.	.	.	/	/	/	/
Cc1cccc(C)c1NC(=O)c1cc(S(=O)(=O)N2CCOCC2)ccc1F	.	.	.	.	.	/	/
O=C(Nc1ccc(OC(F)(F)F)cc1)C1CCCN(C(=O)c2ccc(Cl)cc2)C1 (stereo not given)	.	.	.	/	/	/	/
O=S(=O)(Nc1c(O)ccc2ccccc12)c1cccc2ccccc12	80	.	.	/	/	78	.
Nc1c(-c2ccccc2)c(CN2CCOCC2)nn1-c1cccc([N+](=O)[O-])c1	84.7	.	.	.	.	.	29.4
COC(=O)c1sc(NC(=O)c2ccc([N+](=O)[O-])o2)c(C#N)c1C	92	.	.	.	.	64	30
O=S(=O)(NCCc1csc(-c2ccccc2)n1)c1ccc2c(c1)OCCO2	83	.	.	.	.	64	.
CCOC(=O)C1CCN(C(=O)c2cc3cc4ccc(OC)cc4nc3o2)CC1	.	.	.	/	/	/	/
O=[N+]([O-])c1ccc(N2CCN(CCOCCO)CC2)c([N+](=O)[O-])c1	85	.	.	.	.	.	39
O=C(N/N=C/c1ccc([N+](=O)[O-])o1)C1CC1	127	.	.	.	.	58	75
COCC(C)n1c(=O)sc2ccccc2c1=O (stereo not given)	.	.	.	.	.	/	/
COc1ccc(NC(=O)CCCOc2ccc(Cl)c(C)c2)cc1S(=O)(=O)N1CCOCC1	.	.	.	/	/	/	/
CC(=O)c1ccc(NC(=O)Nc2ccc3c(c2)N(C)C(=O)CS3)cc1	79	.	.	.	.	.	.
O=c1c[n+]([O-])c2ccccc2n1OCc1c(F)cccc1F	81	.	.	.	.	.	53
COC(=O)c1ccccc1COn1c(=O)c[n+]([O-])c2ccccc21	85	.	.	.	.	.	29
CN(C)c1ccc(N=Nc2nc3ccccc3n2C)cc1	106	.	.	.	.	107	29
CCC(C)C(NC(=O)C(C)NC(=O)CNC(=O)OC(C)(C)C)C(N)=O (stereo not given)	.	.	.	.	.	/	/

High-throughput results from PubChem BioAssay.
